Reference: ChEMBL document CHEMBL6153049, “Functionalized regioisomers of the natural product phenazines myxin and iodinin as potent inhibitors of Mycobacterium tuberculosis and human acute myeloid leukemia cells” (Eur J Med Chem, 2025)

Columns and labels:
[1] = Cytotoxicity against rat H9c2 cells assessed as inhibition of cell viability measured after 24 hrs by WST-1 assay; type: toxicity, cell-based
In short: (§1)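 NRK and H9c2 seeded at 5000 cells/well in DMEM with 10 % FBS, 0.2 mM L-glutamine, penicillin/streptomycin. Compounds dissolved in DMSO; 24 h exposure. Viability read by WST-1. Hoechst 33342 nuclear morphology was checked after fixation. IC50 from four-parameter regression of WST-1 signal. Cells were mycoplasma-tested.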

[2] = system: Mycobacterium tuberculosis; experiment: Antimycobacterial activity against drug-sensitive Mycobacterium tuberculosis H37Rv assessed as bacterial growth inhibition measured after 1 week by MABA assay; type: functional, organism-based; conditions: 168 h
In short: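 Colonies grown on 7H10+OADC agar at 37 °C, then to mid-log in 7H9+OADC; about 4×10^5 CFU/mL inoculated into 7H9 with escalating compound concentrations. Incubated 37 °C for 1 week, then resazurin (0.6 mM in PBS) mixed 8:5 with 20 % Tween 80 was added and incubated overnight at 37 °C. Fluorescent resorufin read-out gave IC50.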

MOLM-13 = experiment: Cytotoxicity against human MOLM-13 cells assessed as inhibition of cell viability measured after 24 hrs by WST-1 assay; type: functional, cell-based; conditions: MOLM-13, 24 h
In short: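 MOLM-13 seeded at 30,000 cells/well in RPMI with 10 % FBS, 0.2 mM L-glutamine, penicillin/streptomycin. Compounds dissolved in DMSO; 24 h exposure. Viability read by WST-1. Nuclear morphology checked with Hoechst 33342 after formaldehyde fixation. IC50 from four-parameter regression of WST-1 signal. Cells were mycoplasma-tested.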

[3] = Cytotoxicity against rat NRK cells assessed as inhibition of cell viability measured after 24 hrs by WST-1 assay; type: toxicity, cell-based; in short: as §1

Compound | IC50 at 24 h [1] | IC50 [2] | IC50 (MOLM-13) | IC50 at 24 h [3]
[O-][n+]1c2cccc(O)c2[n+]([O-])c2cccc(O)c21 | > 50 µM | 0.17 µM | 2 µM | > 50 µM
COc1cccc2c1[n+]([O-])c1cccc(O)c1[n+]2[O-] | 46 µM | 0.014 µM | 1.4 µM | 77 µM
[O-][n+]1c2ccccc2[n+]([O-])c2c(O)cccc21 | > 100 µM | 0.26 µM | 11 µM | 79 µM
COc1cc2c(cc1O)[n+]([O-])c1ccccc1[n+]2[O-] | – | 11.1 µM | > 100 µM | –
CC(=O)Oc1cc(OC(C)=O)c2c(c1)[n+]([O-])c1ccccc1[n+]2[O-] | – | 5 µM | 35 µM | –
CCOCOc1cc(OC)c2c(c1)[n+]([O-])c1ccccc1[n+]2[O-] | > 25 µM | 0.06 µM | 5.1 µM | > 25 µM
[O-][n+]1c2ccccc2[n+]([O-])c2c(O)cc(O)cc21 | – | 0.56 µM | 11 µM | –
CCOC(=O)COc1cc(OCC(=O)OCC)c2c(c1)[n+]([O-])c1ccccc1[n+]2[O-] | > 200 µM | 2.88 µM | 2 µM | > 200 µM
COc1cc(O)c2c(c1)[n+]([O-])c1ccccc1[n+]2[O-] | 81 µM | 0.05 µM | 3.8 µM | 38 µM
CCOC(=O)COc1cc(O)c2c(c1)[n+]([O-])c1ccccc1[n+]2[O-] | 89 µM | 0.17 µM | 5.7 µM | 194 µM
CCOC(=O)COc1cc(OC)c2c(c1)[n+]([O-])c1ccccc1[n+]2[O-] | – | 0.25 µM | 10 µM | –
CC(=O)Oc1cc(O)c2c(c1)[n+]([O-])c1ccccc1[n+]2[O-] | – | 0.85 µM | 16 µM | –
COc1cc(O)cc2c1[n+]([O-])c1ccccc1[n+]2[O-] | > 200 µM | 1.91 µM | > 100 µM | > 100 µM
CCOc1cc(O)c2c(c1)[n+]([O-])c1ccccc1[n+]2[O-] | 103 µM | 0.04 µM | 2 µM | 87 µM
COc1cccc2c1[n+]([O-])c1ccccc1[n+]2[O-] | 12 µM | 0.04 µM | 1.4 µM | 32 µM
COc1cc(OC(C)=O)c2c(c1)[n+]([O-])c1ccccc1[n+]2[O-] | 55 µM | 0.08 µM | 6.5 µM | 36 µM
CCOC(=O)COc1cc(OC)cc2c1[n+]([O-])c1ccccc1[n+]2[O-] | 19 µM | 2.41 µM | 1.4 µM | 14 µM
CCOCOc1cc(O)c2c(c1)[n+]([O-])c1ccccc1[n+]2[O-] | > 25 µM | 0.02 µM | 3.8 µM | > 25 µM
COc1cc(OC)c2c(c1)[n+]([O-])c1ccccc1[n+]2[O-] | 108 µM | 0.12 µM | 6 µM | 46 µM
COCOc1cc(O)c2c(c1)[n+]([O-])c1ccccc1[n+]2[O-] | > 50 µM | 0.11 µM | 5.2 µM | > 100 µM
[O-][n+]1c2ccccc2[n+]([O-])c2cc(O)c(O)cc21 | – | > 50 µM | > 50 µM | –
